Assays:
[1] = target: T1, C5a anaphylatoxin chemotactic receptor 1 (Homo sapiens) (UniProt P21730); assay: Agonist activity at human C5aR in CD88 transfected RBL cells at 286 uM; assay type: functional, cell-based
T1 sequence (whole entry): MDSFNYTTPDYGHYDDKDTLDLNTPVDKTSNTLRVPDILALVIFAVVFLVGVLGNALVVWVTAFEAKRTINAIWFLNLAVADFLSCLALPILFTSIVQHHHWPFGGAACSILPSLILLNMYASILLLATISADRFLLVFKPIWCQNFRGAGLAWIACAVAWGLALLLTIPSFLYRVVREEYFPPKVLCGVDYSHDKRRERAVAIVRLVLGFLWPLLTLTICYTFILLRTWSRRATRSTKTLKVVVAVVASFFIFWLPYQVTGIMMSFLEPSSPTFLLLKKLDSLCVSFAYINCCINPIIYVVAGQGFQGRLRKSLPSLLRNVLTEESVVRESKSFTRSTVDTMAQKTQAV

[2] = Stability in human liver microsome after 1 hr; assay type: ADME; conditions: liver microsomes, read-out: Stability
Outline: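 Compound incubated with human liver microsomes, 1 h at 37 °C; read-out is % of parent remaining.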

CYP3A4 = CYP3A4 (Homo sapiens, UniProt P08684); assay: Inhibition of CYP3A4 at 10 uM; assay type: ADME
J774.A1 = assay: Inhibition of C5a-induced chemotaxis of mouse J774A.1 cells; assay type: functional, cell-based
Outline: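 Mouse J774A.1 cells; chemotaxis induced by C5a, inhibition measured and IC50 (µM) determined.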

[3] = target: T2, C5a anaphylatoxin chemotactic receptor 1 (Homo sapiens, UniProt P21730); assay: Antagonist activity at human C5aR in CD88 transfected RBL cells assessed as inhibition of C5a-induced glucosaminidase release; assay type: functional, cell-based
T2 sequence (P21730 whole entry): T1 sequence (whole entry)
Outline: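 Functional antagonism read as inhibition of glucosaminidase release stimulated by C5a from RBL cells transfected with CD88 (RBL+); IC50 in µM.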

Vasopressin V1a receptor = Vasopressin V1a receptor (Homo sapiens, UniProt P37288); assay: Binding affinity to V1a receptor
[4] = target: T2, C5a anaphylatoxin chemotactic receptor 1; assay: Antagonist activity at human C5aR expressed in human PMN cells assessed as inhibition of glucosaminidase release; assay type: functional, cell-based
[5] = target: T2, C5a anaphylatoxin chemotactic receptor 1; assay: Inhibition of C5a binding to human C5aR expressed in HEK293 cells; assay type: cell-based
Substance-K receptor = target: T3, Substance-K receptor (Homo sapiens, UniProt P21452); assay: Binding affinity to NK2 receptor
T3 sequence (P21452 whole entry): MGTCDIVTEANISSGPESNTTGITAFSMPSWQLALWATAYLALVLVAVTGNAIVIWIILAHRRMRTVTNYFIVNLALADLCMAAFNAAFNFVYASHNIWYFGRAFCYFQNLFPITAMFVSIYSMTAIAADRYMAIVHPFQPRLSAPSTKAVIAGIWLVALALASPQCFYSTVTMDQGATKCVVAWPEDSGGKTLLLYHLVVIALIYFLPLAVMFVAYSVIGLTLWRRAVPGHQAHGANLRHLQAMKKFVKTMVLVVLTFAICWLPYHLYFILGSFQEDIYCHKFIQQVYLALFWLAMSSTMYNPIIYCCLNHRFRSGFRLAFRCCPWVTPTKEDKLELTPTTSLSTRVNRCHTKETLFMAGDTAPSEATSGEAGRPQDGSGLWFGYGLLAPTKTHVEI

Melanocortin receptor 4 = Melanocortin receptor 4 (Homo sapiens, UniProt P32245); assay: Binding affinity to MC4 receptor
Nociceptin receptor = Nociceptin receptor (Homo sapiens, UniProt P41146); assay: Binding affinity to ORL1 receptor
Chain of Nociceptin receptor (P41146 whole entry): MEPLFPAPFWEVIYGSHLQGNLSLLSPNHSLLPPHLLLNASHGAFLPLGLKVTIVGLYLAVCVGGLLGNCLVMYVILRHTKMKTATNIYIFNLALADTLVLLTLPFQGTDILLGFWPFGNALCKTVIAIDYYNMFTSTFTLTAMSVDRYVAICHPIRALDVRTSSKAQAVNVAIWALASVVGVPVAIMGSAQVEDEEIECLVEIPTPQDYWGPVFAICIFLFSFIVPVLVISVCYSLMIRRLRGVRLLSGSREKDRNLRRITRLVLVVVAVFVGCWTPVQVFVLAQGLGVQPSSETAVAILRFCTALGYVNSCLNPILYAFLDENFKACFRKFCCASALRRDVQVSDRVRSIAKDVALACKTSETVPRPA

Chain of CYP3A4 (P08684 whole entry): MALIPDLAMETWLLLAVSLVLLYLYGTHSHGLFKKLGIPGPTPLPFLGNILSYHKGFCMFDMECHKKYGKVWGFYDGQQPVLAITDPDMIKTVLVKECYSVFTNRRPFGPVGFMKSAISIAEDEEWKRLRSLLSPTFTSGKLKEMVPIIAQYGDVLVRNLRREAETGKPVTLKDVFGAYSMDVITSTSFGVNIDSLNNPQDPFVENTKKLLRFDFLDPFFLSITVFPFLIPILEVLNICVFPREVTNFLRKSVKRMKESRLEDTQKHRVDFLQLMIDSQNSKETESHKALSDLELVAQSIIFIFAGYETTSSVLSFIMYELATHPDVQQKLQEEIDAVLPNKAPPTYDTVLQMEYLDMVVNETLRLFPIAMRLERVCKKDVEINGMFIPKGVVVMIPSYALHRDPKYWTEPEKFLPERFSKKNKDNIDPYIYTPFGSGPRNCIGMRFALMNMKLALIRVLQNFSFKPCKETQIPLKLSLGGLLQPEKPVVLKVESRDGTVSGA
Chain of Vasopressin V1a receptor (P37288 whole entry): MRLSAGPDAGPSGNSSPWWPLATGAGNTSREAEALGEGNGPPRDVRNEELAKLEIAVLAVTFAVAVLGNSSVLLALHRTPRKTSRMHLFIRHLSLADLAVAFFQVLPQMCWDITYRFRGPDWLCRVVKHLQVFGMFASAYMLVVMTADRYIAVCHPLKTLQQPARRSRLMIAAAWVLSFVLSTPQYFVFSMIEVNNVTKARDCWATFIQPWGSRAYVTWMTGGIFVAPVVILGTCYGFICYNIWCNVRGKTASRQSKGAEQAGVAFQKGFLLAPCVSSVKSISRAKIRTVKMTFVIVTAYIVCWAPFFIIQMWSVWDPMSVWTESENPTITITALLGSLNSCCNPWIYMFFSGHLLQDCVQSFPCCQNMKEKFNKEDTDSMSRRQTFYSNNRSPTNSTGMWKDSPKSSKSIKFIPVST
Chain of Melanocortin receptor 4 (P32245 whole entry): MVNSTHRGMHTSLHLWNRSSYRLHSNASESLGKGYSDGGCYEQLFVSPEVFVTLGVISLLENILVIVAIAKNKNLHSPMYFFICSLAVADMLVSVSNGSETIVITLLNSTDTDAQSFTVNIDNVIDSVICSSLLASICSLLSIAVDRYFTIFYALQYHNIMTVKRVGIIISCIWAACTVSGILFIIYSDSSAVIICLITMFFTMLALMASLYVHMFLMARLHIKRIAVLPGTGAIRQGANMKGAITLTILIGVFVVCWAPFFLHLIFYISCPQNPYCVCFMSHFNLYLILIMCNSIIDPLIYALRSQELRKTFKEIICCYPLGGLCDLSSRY

Structure (SMILES): CC(C)CC[C@H](NC(=O)[C@@H]1CCCN1C(=O)[C@H](CCCN)NC(=O)[C@H](Cc1ccccc1)NC(=O)[C@@H]1CC(=O)NC(=O)N1)C(=O)N[C@@H](Cc1ccc(F)cc1)C(=O)N[C@H](Cc1ccccc1)C(N)=O
- Activity [1]: 0%

Structure (SMILES): CC(=O)N[C@@H](Cc1ccccc1)C(=O)N[C@@H](CCCN)C(=O)N1CCC[C@H]1C(=O)N[C@H](CCC(C)C)C(=O)N[C@H](Cc1ccc(Cl)c(Cl)c1)C(=O)N[C@H](Cc1ccccc1)C(N)=O
- Activity [1]: 7.2%

Structure (SMILES): CC(=O)N[C@@H](Cc1ccccc1)C(=O)N[C@H]1CCCNC(=O)[C@H](CCCN=C(N)N)NC(=O)[C@H](Cc2c[nH]c3ccccc23)NC(=O)[C@@H](CC2CCCCC2)NC(=O)[C@@H]2CCCN2C1=O
- remaining at 1 h [2]: 10%
- inhibition at 10 µM (CYP3A4): 77%
- IC50 (J774.A1): 7.1 µM

Structure (SMILES): CC(=O)N[C@@H](Cc1ccccc1)C(=O)N[C@@H](CCCN)C(=O)N1CCC[C@H]1C(=O)N[C@H](CCC(C)C)C(=O)N[C@H](Cc1cccc(Cl)c1)C(=O)N[C@H](Cc1ccccc1)C(N)=O
- Activity [1]: 1.2%

Structure (SMILES): CC(=O)N[C@@H](Cc1ccccc1)C(=O)N[C@@H](CCCN)C(=O)N1CCC[C@H]1C(=O)N[C@@H](CCC(C)C)C(=O)N[C@H](Cc1ccc(F)cc1)C(=O)N[C@H](Cc1ccccc1)C(N)=O
- Activity [1]: 0%

Structure (SMILES): CC(=O)N[C@@H](Cc1ccccc1)C(=O)N[C@@H](CCCN)C(=O)N1CCC[C@H]1C(=O)N[C@H](CCC(C)C)C(=O)N[C@@H](Cc1ccc(Cl)c(Cl)c1)C(=O)N[C@@H](Cc1ccccc1)C(N)=O
- remaining at 1 h [2]: 49%
- IC50 [3]: 116 nM

Structure (SMILES): CC(=O)N[C@@H](Cc1ccccc1)C(=O)N[C@@H](CCCN)C(=O)N1CCC[C@H]1C(=O)N[C@H](CCC(C)C)C(=O)N[C@@H](Cc1cccc(Cl)c1)C(=O)N[C@@H](Cc1ccccc1)C(N)=O
- remaining at 1 h [2]: 62%
- IC50 [3]: 60 nM

Structure (SMILES): CC(C)CC[C@@H](NC(=O)[C@@H]1CCCN1C(=O)[C@H](CCCN)NC(=O)[C@H](Cc1ccccc1)NC(=O)[C@@H]1CC(=O)NC(=O)N1)C(=O)N[C@@H](Cc1ccc(F)cc1)C(=O)N[C@@H](Cc1ccccc1)C(N)=O
- IC50 (Vasopressin V1a receptor): 740 nM
- remaining at 1 h [2]: 80%
- IC50 [4]: 41 nM
- inhibition at 10 µM (CYP3A4): 38%
- IC50 (J774.A1): 0.42 µM
- IC50 [3]: 39 nM
- IC50 [5]: 111 nM
- IC50 (Substance-K receptor): 710 nM
- IC50 (Melanocortin receptor 4): 13 µM
- IC50 (Nociceptin receptor): > 50 µM

Structure (SMILES): CC(=O)N[C@@H](Cc1ccccc1)C(=O)N[C@@H](CCCN)C(=O)N1CCC[C@H]1C(=O)N[C@H](CCC(C)C)C(=O)N[C@H](Cc1c[nH]c2ccccc12)C(=O)N[C@H](Cc1ccccc1)C(N)=O
- Activity [1]: 0%

Structure (SMILES): CC(=O)N[C@@H](Cc1ccccc1)C(=O)N[C@@H](CCCN)C(=O)N1CCC[C@H]1C(=O)N[C@H](CCC(C)C)C(=O)N[C@H](Cc1csc2ccccc12)C(=O)N[C@H](Cc1ccccc1)C(N)=O
- Activity [1]: 0%

From ChEMBL document CHEMBL1148673, “Peptidomimetic C5a receptor antagonists with hydrophobic substitutions at the C-terminus: increased receptor specificity and in vivo activity” (Bioorg Med Chem Lett, 2006)
